Results: ChEMBL document CHEMBL5705899 (Biochem J, 2014)
Blank lines part the entries; values can stand above or below the compound they belong to. Activity calls are given as the source filed them. The rule behind the calls is not given here.

Legend:
[1] = biological target: Serine/threonine-protein kinase mTOR (Homo sapiens) (UniProt P42345); experiment: Inhibition of mTOR in human U2OS cells expressing FLAG-tagged SGK3 assessed as reduction in 4EBP1 phosphorylation S65 residues at 0.1 uM 1 hr by immunoblot analysis; format: cell-based
Outline: (§1)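 Doxycycline-induced FLAG-SGK3 U2OS Flp-In cells exposed to 0.1 μM mTOR inhibitor for 1 h. Clarified lysates immunoblotted for 4EBP1 phosphosites (Thr37/Thr46, Ser65), ECL film detection.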

[2] = biological target: Serine/threonine-protein kinase mTOR (Homo sapiens) (UniProt P42345); experiment: Inhibition of mTOR in human U2OS cells expressing FLAG-tagged SGK3 assessed as reduction in 4EBP1 phosphorylation T37/T46 residues at 0.1 uM 1 hr by immunoblot analysis; format: cell-based; outline: as §1
[3] = system: U2OS; experiment: Inhibition of PI3K in human U2OS cells expressing FLAG-tagged SGK3 assessed as reduction in 4EBP1 phosphorylation S65 residues at 0.01 to 0.5 uM 1 hr by immunoblot analysis; format: cell-based; settings: dose 0.01-0.5 µM
Outline: (§2)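 FLAG-SGK3 U2OS Flp-In cells (doxycycline-induced) treated for 1 h with class I PI3K inhibitor, 0.5 μM or a dose series as indicated. Lysed in phosphatase-inhibitor buffer, clarified at 16000 g for 10 min at 4°C, Bradford-normalized. Akt, PRAS40 and 4EBP1 phosphosites were read by immunoblot, and SGK3 sites on anti-FLAG immunoprecipitates, with ECL film detection.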

[4] = system: U2OS; experiment: Inhibition of PI3K in human U2OS cells expressing FLAG-tagged SGK3 assessed as reduction in AKT phosphorylation T308 residues at 0.01 to 0.5 uM 1 hr by immunoblot analysis; format: cell-based; settings: dose 0.01-0.5 µM; outline: as §2
[5] = system: U2OS; experiment: Inhibition of PI3K in human U2OS cells expressing FLAG-tagged SGK3 assessed as reduction in AKT phosphorylation S473 residues at 0.01 to 0.5 uM 1 hr by immunoblot analysis; format: cell-based; settings: dose 0.01-0.5 µM; outline: as §2
[6] = system: U2OS; experiment: Inhibition of PI3K in human U2OS cells expressing FLAG-tagged SGK3 assessed as reduction in PRAS40 phosphorylation T246 residues at 0.01 to 0.5 uM 1 hr by immunoblot analysis; format: cell-based; settings: dose 0.01-0.5 µM; outline: as §2
[7] = system: U2OS; experiment: Inhibition of PI3K in human U2OS cells expressing FLAG-tagged SGK3 assessed as reduction in 4EBP1 phosphorylation T37/T46 residues at 0.01 to 0.5 uM 1 hr by immunoblot analysis; format: cell-based; settings: dose 0.01-0.5 µM; outline: as §2
[8] = biological target: T1, 3-phosphoinositide-dependent protein kinase 1 (Homo sapiens) (UniProt O15530); experiment: Inhibition of PDK1 in human U2OS cells expressing FLAG-tagged SGK3 assessed as reduction in SGK3 activity at 1 uM using cross peptide as substrate incubated for 30 mins in presence of [gamma-32P]-ATP by radioactive assay; format: cell-based
T1 sequence (whole entry): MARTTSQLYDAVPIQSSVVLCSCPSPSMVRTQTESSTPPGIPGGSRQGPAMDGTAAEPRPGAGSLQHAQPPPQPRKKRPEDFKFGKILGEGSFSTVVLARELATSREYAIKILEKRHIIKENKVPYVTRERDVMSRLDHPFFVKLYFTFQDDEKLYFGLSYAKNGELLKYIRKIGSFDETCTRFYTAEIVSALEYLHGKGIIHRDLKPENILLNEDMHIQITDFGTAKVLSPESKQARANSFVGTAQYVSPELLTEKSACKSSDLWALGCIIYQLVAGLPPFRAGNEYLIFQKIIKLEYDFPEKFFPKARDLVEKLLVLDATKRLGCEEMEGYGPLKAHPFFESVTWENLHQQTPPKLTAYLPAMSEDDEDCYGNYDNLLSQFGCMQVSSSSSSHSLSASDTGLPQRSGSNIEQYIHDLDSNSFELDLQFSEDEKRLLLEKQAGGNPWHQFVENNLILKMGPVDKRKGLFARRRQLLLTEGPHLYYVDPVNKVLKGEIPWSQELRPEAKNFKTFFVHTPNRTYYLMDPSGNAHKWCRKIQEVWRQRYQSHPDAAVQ
Outline: (§3)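 U2OS Flp-In cells with doxycycline-induced (0.01 mg/ml, 24 h) full-length SGK3 carrying a C-terminal FLAG tag; treated with 1 μM inhibitor for 1 h. Lysis, anti-FLAG immunoprecipitation, washes (high-salt lysis buffer, lysis buffer, 50 mM Tris pH 7.5/0.1 mM EGTA). IP kinase assay: 30 μM Crosstide, 0.1 mM [γ-32P]ATP, 10 mM Mg acetate, 30 min. Phosphosites then immunoblotted, ECL. Triplicate reactions.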

[9] = biological target: T1, 3-phosphoinositide-dependent protein kinase 1 (Homo sapiens); experiment: Inhibition of PDK1 in human U2OS cells expressing FLAG-tagged SGK3 assessed as reduction in SGK3 phosphorylation at T320 residues at 1 uM after 1 hr by immunoblot analysis; format: cell-based; outline: as §3
[10] = biological target: T1, 3-phosphoinositide-dependent protein kinase 1 (Homo sapiens); experiment: Inhibition of PDK1 in human U2OS cells expressing FLAG-tagged SGK3 assessed as reduction in SGK3 phosphorylation at S486 residues at 1 uM after 1 hr by immunoblot analysis; format: cell-based; outline: as §3
[11] = system: U2OS; experiment: Inhibition of PI3K in human U2OS cells expressing FLAG-tagged SGK3 assessed as reduction in 4EBP1 phosphorylation S65 residues at 0.5 uM 1 hr by immunoblot analysis; format: cell-based; outline: as §2
[12] = system: U2OS; experiment: Inhibition of PI3K in human U2OS cells expressing FLAG-tagged SGK3 assessed as reduction in SGK3 activity at 0.5 uM using cross peptide as substrate incubated for 1 to 2 mins in presence of [gamma-32P]-ATP by radioactive assay; format: cell-based; settings: time 1-2 min
[13] = system: U2OS; experiment: Inhibition of PI3K in human U2OS cells expressing FLAG-tagged SGK3 assessed as reduction in SGK3 phosphorylation at S486 residues 0.5 uM after 1 hr by immunoblot analysis; format: cell-based; outline: as §2
[14] = system: U2OS; experiment: Inhibition of PI3K in human U2OS cells expressing FLAG-tagged SGK3 assessed as reduction in SGK3 phosphorylation at T320 residues 0.5 uM after 1 to 2 mins by immunoblot analysis; format: cell-based; settings: time 1-2 min
[15] = system: U2OS; experiment: Inhibition of PI3K in human U2OS cells expressing FLAG-tagged SGK3 assessed as reduction in 4EBP1 phosphorylation T37/T46 residues at 0.5 uM 1 hr by immunoblot analysis; format: cell-based; outline: as §2
[16] = system: U2OS; experiment: Inhibition of PI3K in human U2OS cells expressing FLAG-tagged SGK3 assessed as reduction in NDRG1 phosphorylation at T346 residues at 0.5 uM 1 hr by immunoblot analysis; format: cell-based
[17] = system: U2OS; experiment: Inhibition of PI3K in human U2OS cells expressing GFP-PHAkt1 assessed as reduction in IGF-stimulated PtdIns(3,4,5)P3/PtdIns(3,4)P2 level in endosome at 0.5 uM pre incubated for 1 hr followed by IGF stimulation and measured after 15 mins by Alexa Fluor 488 staining based fluorescence microscopic analysis; format: subcellular; settings: time 1.25 hrs
[18] = system: U2OS; experiment: Inhibition of PI3K in human U2OS cells expressing FLAG-tagged SGK3 assessed as reduction in PRAS40 phosphorylation T246 residues at 0.5 uM 1 hr by immunoblot analysis; format: cell-based; outline: as §2
[19] = system: U2OS; experiment: Inhibition of PI3K in human U2OS cells expressing FLAG-tagged SGK3 assessed as reduction in AKT phosphorylation S473 residues at 0.5 uM 1 hr by immunoblot analysis; format: cell-based; outline: as §2
[20] = system: U2OS; experiment: Inhibition of PI3K in human U2OS cells expressing FLAG-tagged SGK3 assessed as reduction in SGK3 phosphorylation at T320 residues 0.5 uM after 1 hr by immunoblot analysis; format: cell-based; outline: as §2
[21] = biological target: Phosphatidylinositol 3-kinase catalytic subunit type 3 (Homo sapiens) (UniProt Q8NEB9); experiment: Inhibition of Vps34 in human U2OS cells expressing GFP-2xFYVEHrs assessed as reduction in PtdIns(3)P level in endosome at 0.5 uM incubated for 1 hr by Alexa Fluor 488 staining based fluorescence microscopic analysis relative to control
Sequence of Phosphatidylinositol 3-kinase catalytic subunit type 3 (Homo sapiens) (Q8NEB9 whole entry): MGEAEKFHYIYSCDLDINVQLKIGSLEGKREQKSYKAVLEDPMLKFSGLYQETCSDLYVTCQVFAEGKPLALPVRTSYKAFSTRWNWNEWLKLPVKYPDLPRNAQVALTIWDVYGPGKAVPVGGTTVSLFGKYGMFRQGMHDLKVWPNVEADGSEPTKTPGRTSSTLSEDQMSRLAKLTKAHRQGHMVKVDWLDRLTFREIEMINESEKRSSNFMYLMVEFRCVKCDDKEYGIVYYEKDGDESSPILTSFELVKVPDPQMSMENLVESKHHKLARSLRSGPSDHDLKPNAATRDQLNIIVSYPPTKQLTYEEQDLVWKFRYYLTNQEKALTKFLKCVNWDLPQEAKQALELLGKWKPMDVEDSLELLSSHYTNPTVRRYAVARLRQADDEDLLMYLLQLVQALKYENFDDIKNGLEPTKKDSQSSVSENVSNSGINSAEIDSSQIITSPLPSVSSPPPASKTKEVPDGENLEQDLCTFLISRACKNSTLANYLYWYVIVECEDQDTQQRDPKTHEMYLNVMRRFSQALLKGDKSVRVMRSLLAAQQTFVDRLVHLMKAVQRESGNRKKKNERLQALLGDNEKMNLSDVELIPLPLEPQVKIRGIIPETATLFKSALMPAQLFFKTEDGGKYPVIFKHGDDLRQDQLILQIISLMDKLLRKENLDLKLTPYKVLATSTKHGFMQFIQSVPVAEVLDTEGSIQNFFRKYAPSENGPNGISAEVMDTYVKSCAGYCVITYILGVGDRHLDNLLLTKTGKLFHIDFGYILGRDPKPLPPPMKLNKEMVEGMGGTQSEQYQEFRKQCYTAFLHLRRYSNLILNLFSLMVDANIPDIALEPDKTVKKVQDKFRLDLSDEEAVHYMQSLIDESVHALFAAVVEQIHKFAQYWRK
Outline: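 U2OS clone with low stable expression of lentiviral GFP–2×FYVEHrs; 1 h inhibitor exposure. Permeabilized by a freeze–thaw in liquid nitrogen, then fixed in 4% paraformaldehyde, stained with anti-GFP plus Alexa Fluor 488 secondary and DAPI. Ten random fields of 20–25 cells each; fluorescence per cell (field total/cell count) expressed relative to DMSO, mean±S.D.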

[22] = system: U2OS; experiment: Inhibition of PI3K in human U2OS cells expressing FLAG-tagged SGK3 assessed as reduction in SGK3 phosphorylation at S486 residues 0.5 uM after 1 to 2 mins by immunoblot analysis; format: cell-based; settings: time 1-2 min
[23] = system: U2OS; experiment: Inhibition of PI3K in human U2OS cells expressing FLAG-tagged SGK3 assessed as reduction in AKT phosphorylation T308 residues at 0.5 uM 1 hr by immunoblot analysis; format: cell-based; outline: as §2
[24] = biological target: Phosphatidylinositol 3-kinase catalytic subunit type 3 (Homo sapiens) (UniProt Q8NEB9); experiment: Inhibition of Vps34 in human U2OS cells expressing C-terminal tagged-SGK3 assessed as reduction in SGK3 level in endosome at 0.5 uM incubated for 1 hr by Alexa Fluor 594 staining based fluorescence microscopic analysis; format: subcellular

inhibition [1]: Active | inhibition [2]: Active
Compound: COc1ccc(-c2ccc3c(N4CCOC[C@@H]4C)nc(N4CCOC[C@@H]4C)nc3n2)cc1CO

Compound: Nc1cc(C(F)(F)F)c(-c2cc(N3CCOCC3)nc(N3CCOCC3)n2)cn1
inhibition [3]: inactive | inhibition [4]: Active | inhibition [5]: Active | inhibition [6]: Active | inhibition [7]: inactive

inhibition [8]: Active | inhibition [9]: Active | inhibition [10]: Active
Compound: CNc1nc(-c2ccc3c(N)n[nH]c3c2)cc(N2C[C@@H](C(=O)NC3CCCCC3)CC[C@H]2C)n1

inhibition [17]: Active | inhibition [21]: inactive | inhibition [24]: inactive
Compound: CS(=O)(=O)N1CCN(Cc2cc3nc(-c4cccc5[nH]ncc45)nc(N4CCOCC4)c3s2)CC1
inhibition [11]: inactive | inhibition [12]: Active | inhibition [13]: Active | inhibition [14]: Active | inhibition [15]: inactive | inhibition [16]: Active | inhibition [18]: Active | inhibition [19]: Active | inhibition [20]: Active | inhibition [22]: Active | inhibition [23]: Active
